The source of these data is ChEMBL document CHEMBL1799966, “Synthesis and anticancer activity of oxindole derived imidazo[1,5-a]pyrazines” (Eur J Med Chem, 2011).

Common to all, as to assay type: functional
One test has as its system A498. Kind of test: Anticancer activity against human A498 cells assessed as mean cell growth at 10^-5 M after 48 hrs by SRB assay. The method, boiled down: (§1)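 NCI-60 primary screen run to the US NCI protocol. Compound added at a single concentration of 10^-5 M and cultures incubated 48 h. The end point was sulforhodamine B (SRB) protein staining, reported as percent growth of treated cells relative to untreated control cells.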
(In general: In SRB staining, fixed cells bind dye roughly in proportion to their protein.)

The subject of another test is MCF7. Kind of test: Anticancer activity against human MCF7 cells assessed as mean cell growth at 10^-5 M after 48 hrs by SRB assay. The method, boiled down:
as §1

For another test, the system named is SR. Kind of test: Anticancer activity against human SR cells assessed as mean cell growth at 10^-5 M after 48 hrs by SRB assay. In outline: as §1
The next test deals with ACHN. Kind of test: Anticancer activity against human ACHN cells assessed as mean cell growth at 10^-5 M after 48 hrs by SRB assay. In outline:
as §1

Another test relates to IGROV-1. Kind of test: Anticancer activity against human IGROV1 cells assessed as mean cell growth at 10^-5 M after 48 hrs by SRB assay. In outline: as §1
The next test relates to MDA-MB-468. Put plainly: Anticancer activity against human MDA-MB-468 cells assessed as mean cell growth at 10^-5 M after 48 hrs by SRB assay. The method, boiled down: as §1
The test system of the next test is DU-145. Put plainly: Anticancer activity against human DU145 cells assessed as mean cell growth at 10^-5 M after 48 hrs by SRB assay. In outline:
as §1

The test system of the next test is NCI-H522. Put plainly: Anticancer activity against human NCI-H522 cells assessed as mean cell growth at 10^-5 M after 48 hrs by SRB assay. In outline:
as §1

In a further test the test system is COLO 205. Put plainly: Anticancer activity against human COLO205 cells assessed as mean cell growth at 10^-5 M after 48 hrs by SRB assay. In outline:
as §1

The subject of a further test is T47D. Kind of test: Anticancer activity against human T47D cells assessed as mean cell growth at 10^-5 M after 48 hrs by SRB assay. The method, boiled down: as §1

For `O=C1Nc2ccc(F)cc2/C1=C\c1nc(-c2ccc(F)cc2)n2ccccc12`, the Activity with A498 was found to be 97.53%. For the compound `COc1ccc(-c2nc(/C=C3/C(=O)Nc4ccc(F)cc43)c3ccccn23)cc1`, the Activity in the test on MCF7 stood at 101.96%. For the compound `COc1ccc(-c2nc(/C=C3/C(=O)N(C)c4ccccc43)c3ccccn23)cc1`, the Activity with SR is 77.31%. Regarding `COc1ccc(-c2nc(/C=C3/C(=O)Nc4ccccc43)c3ccccn23)cc1`, the Activity with ACHN turned out to be 72.54%. As for `CN1C(=O)/C(=C/c2nc(-c3cccc(F)c3)n3ccccc23)c2ccccc21`, the Activity with IGROV-1 amounted to 70.98%.

On to `O=C1Nc2ccccc2/C1=C\c1nc(-c2ccccc2)n2ccccc12`, for which the Activity with MDA-MB-468 is reported as 87.51%.

`Cc1ccc(-c2nc(/C=C3/C(=O)Nc4ccc(F)cc43)c3ccccn23)cc1`: the Activity in the test on DU-145 is recorded as 74.57%. In the case of `COc1cc(-c2nc(/C=C3/C(=O)N(C)c4ccccc43)c3ccccn23)cc(OC)c1OC`, the Activity in the test with SR is recorded as 98.17%.

For `Cc1ccc(-c2nc(/C=C3/C(=O)N(C)c4ccc(F)cc43)c3ccccn23)cc1`, the Activity with NCI-H522 turned out to be 99.39%. `CN1C(=O)/C(=C/c2nc(-c3ccccc3F)n3ccccc23)c2ccccc21`: in the test on DU-145, the Activity came to 84.72%. On to `COc1ccc(-c2nc(/C=C3/C(=O)N(C)c4ccccc43)c3ccccn23)cc1OC`, for which the Activity in the test with NCI-H522 was found to be 103.43%.

Consider `COc1ccc(-c2nc(/C=C3/C(=O)Nc4ccccc43)c3ccccn23)cc1OC`, for which the Activity with MCF7 is on record as 82.66%. `CN1C(=O)/C(=C/c2nc(-c3ccccc3F)n3ccccc23)c2cc(F)ccc21`: the Activity in the test with COLO 205 was determined as 99.95%. `O=C1Nc2ccccc2/C1=C\c1nc(-c2ccc(F)cc2)n2ccccc12`: the Activity in the test on MDA-MB-468 was 39.31%.

With `Cc1ccc(-c2nc(/C=C3/C(=O)Nc4ccccc43)c3ccccn23)cc1`, the Activity in the test with DU-145 was found to be 78.55%. With `CN1C(=O)/C(=C/c2nc(-c3ccccc3)n3ccccc23)c2ccccc21`, the Activity in the test on T47D is given as 85.21%. As for `O=C1Nc2ccc(F)cc2/C1=C\c1nc(-c2ccccc2F)n2ccccc12`, in the test on DU-145, the Activity is reported as 80.9%.
